Assay results from PMC9870662 (Medicinal Chemistry Research, 2023).
Read-outs that look alike come from different tables or passages of the source.

Assays:
Ovine COX-1 = biological target: T1, Ovine COX-1 (Ovis aries, UniProt P05979); test: COX-1 enzyme inhibition assay; assay type: biochemical
T1 sequence (P05979 25-600): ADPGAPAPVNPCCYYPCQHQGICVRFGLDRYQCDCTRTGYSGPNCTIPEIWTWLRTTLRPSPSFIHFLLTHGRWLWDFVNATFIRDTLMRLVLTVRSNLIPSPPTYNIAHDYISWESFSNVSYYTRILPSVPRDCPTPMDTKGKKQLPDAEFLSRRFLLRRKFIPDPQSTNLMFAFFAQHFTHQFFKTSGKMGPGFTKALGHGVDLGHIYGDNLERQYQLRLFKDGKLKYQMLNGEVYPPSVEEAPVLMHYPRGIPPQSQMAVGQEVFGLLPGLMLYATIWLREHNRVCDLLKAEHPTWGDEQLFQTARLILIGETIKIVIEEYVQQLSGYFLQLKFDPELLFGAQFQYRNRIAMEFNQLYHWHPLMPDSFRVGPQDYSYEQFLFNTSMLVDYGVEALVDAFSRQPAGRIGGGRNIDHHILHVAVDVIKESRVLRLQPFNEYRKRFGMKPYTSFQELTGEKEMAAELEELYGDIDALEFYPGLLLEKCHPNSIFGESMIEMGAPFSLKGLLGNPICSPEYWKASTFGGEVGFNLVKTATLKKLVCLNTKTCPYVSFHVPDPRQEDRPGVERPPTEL

Human recombinant COX-2 = biological target: T2, Human recombinant COX-2 (Homo sapiens, UniProt P35354); test: biochemical
T2 sequence (P35354 18-604): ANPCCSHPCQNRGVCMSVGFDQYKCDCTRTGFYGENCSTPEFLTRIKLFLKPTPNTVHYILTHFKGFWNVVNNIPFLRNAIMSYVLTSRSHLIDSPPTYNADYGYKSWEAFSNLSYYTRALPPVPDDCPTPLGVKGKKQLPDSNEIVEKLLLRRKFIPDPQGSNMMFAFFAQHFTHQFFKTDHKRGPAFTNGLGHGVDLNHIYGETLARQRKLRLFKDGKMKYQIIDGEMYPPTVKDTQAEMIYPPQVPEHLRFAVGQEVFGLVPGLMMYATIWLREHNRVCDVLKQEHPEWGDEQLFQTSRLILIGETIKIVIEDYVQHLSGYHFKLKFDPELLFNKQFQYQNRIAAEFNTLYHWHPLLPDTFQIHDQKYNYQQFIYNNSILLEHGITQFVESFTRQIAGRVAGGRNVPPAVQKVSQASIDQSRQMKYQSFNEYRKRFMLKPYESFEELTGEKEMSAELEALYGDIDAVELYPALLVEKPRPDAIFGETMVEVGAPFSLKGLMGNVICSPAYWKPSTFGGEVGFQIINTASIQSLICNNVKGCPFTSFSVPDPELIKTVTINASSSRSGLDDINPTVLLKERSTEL

male NMRI mice = test: Acetic acid-induced writhing test; assay type: in vivo; conditions: for Response (n) Mean ± SD: number of writhing responses during 30 min, eight mice; for ED50: Mus musculus, ip, read-out: Estimated ED50 (mg/kg) (95% Confidence Interval); for Estimated ED50 (mg/kg) (95% Confidence Interval): i.p., nonlinear regression of log dose-response curve
[1] = test system: MCF-7 breast cancer cell line; test: MTT cytotoxicity assay; assay type: cell-based; conditions: for inhibition at 10 µM: Homo sapiens, MCF7, 72 h, read-out: % Inhibition (10 µM); for % Inhibition (10 µM): MCF-7, 72 h, MTT
Procedure, shortened: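 MCF-7 cells from IBRC seeded in RPMI1640 at 37 °C, 5% CO2, high humidity. After one day, medium replaced with medium containing test compound; celecoxib as reference, plain medium as control. Incubated 72 h, then MTT added for 4 h at 37 °C. Supernatant removed, cells exposed to DMSO 20 min at 37 °C, absorbance read at 570 nm.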

[2] = read-out: IC50 in µM Ovine COX-1, fluorescent enzyme kit
[3] = read-out: IC50 in µM Human recombinant COX-2

SMILES	IC50 (Ovine COX-1) [µM]	IC50 (Human recombinant COX-2) [µM]	Selectivity Index (SI) (Human recombinant COX-2; COX-1 vs COX-2)	Response (n) Mean ± SD (male NMRI mice; 10 mg/kg i.p.)	Response (n) Mean ± SD (male NMRI mice; 20 mg/kg i.p.)	Response (n) Mean ± SD (male NMRI mice; 40 mg/kg i.p.)	Response (n) Mean ± SD (male NMRI mice; 80 mg/kg i.p.)	ED50 (male NMRI mice) [mg/kg]	inhibition at 10 µM [1] [%]	Response (n) Mean ± SD (male NMRI mice; 5 mg/kg i.p.)	IC50 (Ovine COX-1; [2]) [µM]	IC50 (Human recombinant COX-2; [3]) [µM]	Estimated ED50 (mg/kg) (95% Confidence Interval) (male NMRI mice)	% Inhibition (10 µM) [1] [%]	Selectivity Index (SI) (Human recombinant COX-2)
COc1ccc(-c2cc(-c3ccc(S(C)(=O)=O)cc3)nc3nc4ccccc4n23)cc1 [Compound 5g, 4-(4-Methoxyphenyl)-2-(4-(methylsulfonyl)phenyl)benzo[4,5]imidazo[1,2-a]pyrimidine]	> 100	5.4	> 18.5	36.63 ± 1.32	29.13 ± 6.27	21.88 ± 3.37	13.63 ± 1.32	32.1	79.6	–	–	–	–	–	–
Cc1ccc(-c2cc(-c3ccc(S(C)(=O)=O)cc3)nc3nc4ccccc4n23)cc1 [Compound 5d, 2-(4-(Methylsulfonyl)phenyl)-4-(p-tolyl)benzo[4,5]imidazo[1,2-a]pyrimidine]	40.8	0.68	60	17.88 ± 4.28	14.75 ± 4.47	13.25 ± 2.59	10.25 ± 2.73	5.75	78.2	18.63 ± 5.87	–	–	–	–	–
CS(=O)(=O)c1ccc(-c2cc(-c3ccccc3Cl)n3c(n2)nc2ccccc23)cc1 [Compound 5m, 4-(2-Chlorophenyl)-2-(4-(methylsulfonyl)phenyl)benzo[4,5]imidazo[1,2-a]pyrimidine]	15.2	> 100	–	–	–	–	–	–	51.3	–	–	–	–	–	–
COc1cccc(-c2cc(-c3ccc(S(C)(=O)=O)cc3)nc3nc4ccccc4n23)c1 [Compound 5f, 4-(3-Methoxyphenyl)-2-(4-(methylsulfonyl)phenyl)benzo[4,5]imidazo[1,2-a]pyrimidine]	> 100	> 100	–	–	–	–	–	–	75.4	–	–	–	–	–	–
COc1cc(-c2cc(-c3ccc(S(C)(=O)=O)cc3)nc3nc4ccccc4n23)cc(OC)c1OC [Compound 5i, 4-(3,4,5-Trimethoxyphenyl)-2-(4-(methylsulfonyl)phenyl)benzo[4,5]imidazo[1,2-a] pyrimidine]	16.3	0.58	28.1	39.25 ± 2.38	30.87 ± 3.82	24.62 ± 3.04	15.87 ± 3.18	40.1	77.9	–	–	–	–	–	–
CS(=O)(=O)c1ccc(-c2cc(-c3ccccc3)n3c(n2)nc2ccccc23)cc1 [Compound 5a, 2-(4-(Methylsulfonyl)phenyl)-4-phenylbenzo[4,5]imidazo[1,2-a]pyrimidine]	6.1	0.05	122	20.75 ± 3.07	17.25 ± 2.95	12.63 ± 2.64	10.00 ± 1.50	8.65	53.3	25 ± 1.58	–	–	–	–	–
Cc1ccc(-c2cc(C(F)(F)F)nn2-c2ccc(S(N)(=O)=O)cc2)cc1 [Celecoxib, reference compound]	–	–	–	33.62 ± 1.79	26.37 ± 2.86	13.75 ± 2.72	7.37 ± 2.39	20.2	75.8	–	–	–	–	–	–
CS(=O)(=O)c1ccc(-c2cc(-c3cccc(Cl)c3)n3c(n2)nc2ccccc23)cc1 [Compound 5n, 4-(3-Chlorophenyl)-2-(4-(methylsulfonyl)phenyl)benzo[4,5]imidazo[1,2-a]pyrimidine]	10.4	0.24	43.3	23.50 ± 3.20	19.88 ± 4.11	15.75 ± 4.35	11.50 ± 3.77	12.1	72.7	28.50 ± 4.72	–	–	–	–	–
COc1ccccc1-c1cc(-c2ccc(S(C)(=O)=O)cc2)nc2nc3ccccc3n12 [Compound 5e, 4-(2-Methoxyphenyl)-2-(4-(methylsulfonyl)phenyl)benzo[4,5]imidazo[1,2-a]pyrimidine]	6.9	0.06	115	36.63 ± 1.41	28.25 ± 3.99	19.13 ± 3.76	15 ± 1.58	29	74.3	38.38 ± 1.32	–	–	–	–	–
CS(=O)(=O)c1ccc(-c2cc(-c3ccc(Cl)cc3)n3c(n2)nc2ccccc23)cc1 [Compound 5o, 4-(4-Chlorophenyl)-2-(4-(methylsulfonyl)phenyl)benzo[4,5]imidazo[1,2-a]pyrimidine]	17.8	> 100	–	–	–	–	–	–	72.3	–	–	–	–	–	–
CS(=O)(=O)c1ccc(-c2cc(-c3ccc(F)cc3)n3c(n2)nc2ccccc23)cc1 [Compound 5l, 4-(4-Flourophenyl)-2-(4-(methylsulfonyl)phenyl)benzo[4,5]imidazo[1,2-a]pyrimidine]	–	–	–	34.25 ± 1.71	26.13 ± 2.67	19.25 ± 4.32	11.75 ± 1.48	–	–	–	38.8	0.69	25.26 (22.90–27.91) mg/kg	56.67	–
Cc1ccccc1-c1cc(-c2ccc(S(C)(=O)=O)cc2)nc2nc3ccccc3n12 [Compound 5b, 2-(4-(Methylsulfonyl)phenyl)-4-(o-tolyl)benzo[4,5]imidazo[1,2-a]pyrimidine]	48.3	> 100	–	–	–	–	–	–	76.9	–	–	–	–	–	–
COc1ccc(-c2cc(-c3ccc(S(C)(=O)=O)cc3)nc3nc4ccccc4n23)cc1OC [Compound 5h, 4-(3,4-Dimethoxyphenyl)-2-(4-(methylsulfonyl)phenyl)benzo[4,5]imidazo[1,2-a]pyrimidine]	13.9	> 100	–	–	–	–	–	–	79.3	–	–	–	–	–	–
CS(=O)(=O)c1ccc(-c2cc(-c3cccc(F)c3)n3c(n2)nc2ccccc23)cc1 [Compound 5k, 4-(3-Flourophenyl)-2-(4-(methylsulfonyl)phenyl)benzo[4,5]imidazo[1,2-a]pyrimidine]	–	–	–	32.38 ± 2.34	25.38 ± 3.43	17.63 ± 4.79	11.88 ± 3.18	–	–	–	> 100	5.8	22.80 (20.03–25.92) mg/kg	58.73	–
CS(=O)(=O)c1ccc(-c2cc(-c3ccccc3F)n3c(n2)nc2ccccc23)cc1 [Compound 5j, 4-(2-Flourophenyl)-2-(4-(methylsulfonyl)phenyl)benzo[4,5]imidazo[1,2-a]pyrimidine]	–	–	–	25.88 ± 2.98	19.88 ± 3.06	16.75 ± 3.11	13.38 ± 2.45	–	–	33.75 ± 1.39	14	0.28	15.34 (13.14–17.89) mg/kg	76.73	50
Cc1cccc(-c2cc(-c3ccc(S(C)(=O)=O)cc3)nc3nc4ccccc4n23)c1 [Compound 5c, 2-(4-(Methylsulfonyl)phenyl)-4-(m-tolyl)benzo[4,5]imidazo[1,2-a]pyrimidine]	24	> 100	–	–	–	–	–	–	76	–	–	–	–	–	–
